ChEMBL document CHEMBL4834428

Key:
[1] = compound: N#Cc1ccccc1CN1CC(C(N)=O)Oc2ccccc21; assay: Uncompetitive inhibition of His6-tagged SIRT1 (unknown origin) expressed in Escherichia coli BL21 (DE3) assessed as change in Km at 1600 nM measured every 2 mins for 30 mins in presence of NAD+ and ATP by […] based Michaelis-Menten analysis (reference value: 54.3 to 57.6 uM); conditions: Homo sapiens
Procedure, shortened: (§1)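 Continuous assay, triplicates: 100 nM His6-SirT1 catalytic domain, ~270 nM FLucK529ac, inhibitor 100–1600 nM in sirtuin buffer 2 plus luciferase buffer (0.5 mM ATP, 0.5 mM luciferin, pH 7.8).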

[2] = substrate: N#Cc1ccccc1CN1CC(C(N)=O)Oc2ccccc21; conditions: Homo sapiens; dose 400.0 nM, time 30.0 min
[3] = compound: N#Cc1ccccc1CN1CC(C(N)=O)Oc2ccccc21; assay: Uncompetitive inhibition of His6-tagged SIRT1 (unknown origin) expressed in Escherichia coli BL21 (DE3) assessed as change in Vmax at 1600 nM measured every 2 mins for 30 mins in presence of NAD+ and ATP by […] based Michaelis-Menten analysis (reference value: 860 to 1326 AU/min); conditions: Homo sapiens; procedure, shortened: as §1
[4] = substrate: N#Cc1ccccc1CN1CC(C(N)=O)Oc2ccccc21; conditions: Homo sapiens; dose 200.0 nM, time 30.0 min
[5] = substrate: N#Cc1ccccc1CN1CC(C(N)=O)Oc2ccccc21; conditions: Homo sapiens; dose 200.0 nM, time 30.0 min; remark: listed apart in the source
[6] = compound: N#Cc1ccccc1CN1CC(C(N)=O)Oc2ccccc21; assay: Uncompetitive inhibition of His6-tagged SIRT1 (unknown origin) expressed in Escherichia coli BL21 (DE3) assessed as change in Vmax at 800 nM measured every 2 mins for 30 mins in presence of NAD+ and ATP by […] based Michaelis-Menten analysis (reference value: 860 to 1326 AU/min); conditions: Homo sapiens; procedure, shortened: as §1
[7] = compound: N#Cc1ccccc1CN1CC(C(N)=O)Oc2ccccc21; assay: Uncompetitive inhibition of His6-tagged SIRT1 (unknown origin) expressed in Escherichia coli BL21 (DE3) assessed as change in Km at 800 nM measured every 2 mins for 30 mins in presence of NAD+ and ATP by […] based Michaelis-Menten analysis (reference value: 54.3 to 57.6 uM); conditions: Homo sapiens; procedure, shortened: as §1
[8] = substrate: N#Cc1ccccc1CN1CC(C(N)=O)Oc2ccccc21; conditions: Homo sapiens; dose 100.0 nM, time 30.0 min
[9] = substrate: N#Cc1ccccc1CN1CC(C(N)=O)Oc2ccccc21; conditions: Homo sapiens; dose 400.0 nM, time 30.0 min; remark: listed apart in the source
[10] = substrate: N#Cc1ccccc1CN1CC(C(N)=O)Oc2ccccc21; conditions: Homo sapiens; dose 100.0 nM, time 30.0 min; remark: listed apart in the source

B1: NAD-dependent protein deacetylase sirtuin-1 (Homo sapiens), Q96EB6 (protein)
chain: MADEAALALQPGGSPSAAGADREAASSPAGEPLRKRPRRDGPGLERSPGEPGGAAPEREVPAAARGCPGAAAAALWREAEAEAAAAGGEQEAQATAAAGEGDNGPGLQGPSREPPLADNLYDEDDDDEGEEEEEAAAAAIGYRDNLLFGDEIITNGFHSCESDEEDRASHASSSDWTPRPRIGPYTFVQQHLMIGTDPRTILKDLLPETIPPPELDDMTLWQIVINILSEPPKRKKRKDINTIEDAVKLLQECKKIIVLTGAGVSVSCGIPDFRSRDGIYARLAVDFPDLPDPQAMFDIEYFRKDPRPFFKFAKEIYPGQFQPSLCHKFIALSDKEGKLLRNYTQNIDTLEQVAGIQRIIQCHGSFATASCLICKYKVDCEAVRGDIFNQVVPRCPRCPADEPLAIMKPEIVFFGENLPEQFHRAMKYDKDEVDLLIVIGSSLKVRPVALIPSSIPHEVPQILINREPLPHLHFDVELLGDCDVIINELCHRLGGEYAKLCCNPVKLSEITEKPPRTQKELAYLSELPPTPLHVSEDSSSPERTSPPDSSVIVTLLDQAAKSNDDLDVSESKGCMEEKPQEVQTSRNVESIAEQMENPDLKNVGSSTGEKNERTSVAGTVRKCWPNRVAKEQISRRLDGNQYLFLPPNRYIFHGAEVYSDSEDDVLSSSSCGSNSDSGTCQSPSLEEPMEDESEIEEFYNGLEDEPDVPERAGGAGFGTDGDDQEAINEAISVKQEVTDMNYPSNKS
[1]
  Km: 4.9 µM
[2]
  Vmax: 522 AU/min
[3]
  Vmax: 208 AU/min
[4]
  Km: 34.6 µM
[5]
  Vmax: 673 AU/min
[6]
  Vmax: 304 AU/min
[7]
  Km: 10 µM
[8]
  Km: 47.7 µM
[9]
  Km: 23.8 µM
[10]
  Vmax: 864 AU/min
